Results reported in ChEMBL document CHEMBL3826920, “Solution-phase microwave assisted parallel synthesis, biological evaluation and in silico docking studies of N,N'-disubstituted thioureas derived from 3-chlorobenzoic acid” (Bioorg Med Chem, 2016).

Tests used:
[1] = target: Urease (Canavalia ensiformis) (UniProt P07374); assay: Inhibition of jack bean urease using urea as substrate assessed as reduction in ammonia production at 1 mM after 30 mins by indophenol method
[2] = system: NCI-H157; assay: Growth inhibition of human NCI-H157 cells at 100 uM after 48 hrs by SRB assay; format: functional; conditions: NCI-H157, 48 h, read-out: GI
How it was run: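 H-157 cells seeded at 10⁴ cells per well and grown at 37 °C under 5% CO₂ to a monolayer within 24 h. Compound added, with a vincristine standard and a cells-plus-media blank, for 48 h. Cells fixed in 50% ice-cold TCA (4 °C, 1 h), washed 5× with PBS, stained with 0.4% w/v SRB in 1% acetic acid (30 min, RT), rinsed, and dye solubilized in 10 mM Tris base. A490 read minus A630 background; triplicate.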

[3] = target: Urease (Canavalia ensiformis, UniProt P07374); assay: Inhibition of jack bean urease using urea as substrate assessed as reduction in ammonia production after 30 mins by indophenol method
Chain of Urease (P07374 whole entry): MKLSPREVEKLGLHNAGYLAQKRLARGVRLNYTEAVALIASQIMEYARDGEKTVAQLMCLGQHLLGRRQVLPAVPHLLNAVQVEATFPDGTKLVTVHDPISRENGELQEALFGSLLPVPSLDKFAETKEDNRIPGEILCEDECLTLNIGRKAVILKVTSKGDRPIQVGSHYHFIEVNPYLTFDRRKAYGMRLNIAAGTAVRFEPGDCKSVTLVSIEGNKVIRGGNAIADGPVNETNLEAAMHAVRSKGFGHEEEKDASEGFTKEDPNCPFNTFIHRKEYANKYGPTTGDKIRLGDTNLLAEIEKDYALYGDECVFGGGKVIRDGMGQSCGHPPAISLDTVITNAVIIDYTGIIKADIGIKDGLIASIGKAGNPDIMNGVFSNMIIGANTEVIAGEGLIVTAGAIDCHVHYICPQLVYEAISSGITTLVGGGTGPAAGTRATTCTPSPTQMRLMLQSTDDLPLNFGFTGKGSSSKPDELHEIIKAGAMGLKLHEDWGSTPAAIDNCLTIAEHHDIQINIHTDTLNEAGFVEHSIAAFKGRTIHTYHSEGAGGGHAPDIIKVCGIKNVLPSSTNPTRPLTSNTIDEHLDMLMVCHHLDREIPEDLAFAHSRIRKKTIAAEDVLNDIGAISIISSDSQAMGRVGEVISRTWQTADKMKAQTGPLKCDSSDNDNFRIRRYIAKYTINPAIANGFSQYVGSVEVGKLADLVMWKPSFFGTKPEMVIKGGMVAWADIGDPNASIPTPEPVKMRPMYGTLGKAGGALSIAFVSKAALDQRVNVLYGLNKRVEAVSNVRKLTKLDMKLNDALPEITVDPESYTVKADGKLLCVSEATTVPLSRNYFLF
How it was run: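 Compounds were first screened, and those giving at least 50% inhibition went on to dose-response testing. For each, 7–9 serial dilutions were made in assay buffer, and curves were run under the same conditions as the initial screen.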

Chain of Urease (Canavalia ensiformis) (P07374 whole entry, looked up): as the sequence (P07374 whole entry) above

inhibition [1]	Compound	inhibition of growth at 100 µM [2]	IC50 [3]
28.1%	O=C(NC(=S)Nc1ccc([N+](=O)[O-])cc1)c1cccc(Cl)c1	32.7%	–
32.7%	O=C(NC(=S)Nc1c(Cl)c(Cl)cc(Cl)c1Cl)c1cccc(Cl)c1	45.5%	–
27.4%	O=C(NC(=S)NCc1ccccc1Cl)c1cccc(Cl)c1	27.6%	–
–	CC[C@]1(O)C[C@H]2CN(CCc3c([nH]c4ccccc34)[C@@](C(=O)OC)(c3cc4c(cc3OC)N(C=O)[C@H]3[C@@](O)(C(=O)OC)[C@H](OC(C)=O)[C@]5(CC)C=CCN6CC[C@]43[C@@H]65)C2)C1 [VINCRISTINE]	74.6%	–
–	O=C(NC(=S)Nc1ccc(Br)cc1Br)c1cccc(Cl)c1	38.2%	6.32 µM
–	O=C(NC(=S)Nc1ncccn1)c1cccc(Cl)c1	57.2%	2.11 µM
–	O=C(NC(=S)Nc1cc(Cl)cc(Cl)c1)c1cccc(Cl)c1	48.5%	6.53 µM
–	CN(C(=S)NC(=O)c1cccc(Cl)c1)c1ccccc1	45.1%	17.5 µM
–	O=C(NC(=S)Nc1ccc(Cl)cc1)c1cccc(Cl)c1	52.6%	11.7 µM
–	O=C(NC(=S)Nc1c(Cl)cccc1Cl)c1cccc(Cl)c1	42.2%	5.38 µM
–	O=C(NC(=S)Nc1ccc(Cl)cc1Cl)c1cccc(Cl)c1	38.9%	1.34 µM
–	O=C(NC(=S)Nc1ccccc1[N+](=O)[O-])c1cccc(Cl)c1	36.4%	8.59 µM
36.9%	CCCCc1ccc(NC(=S)NC(=O)c2cccc(Cl)c2)cc1	47.7%	–
21.7%	COc1cccc(NC(=S)NC(=O)c2cccc(Cl)c2)c1	42.2%	–
–	O=C(NC(=S)NC1CCCCC1)c1cccc(Cl)c1	48.5%	14.3 µM
37.1%	O=C(NC(=S)Nc1cccc2ccccc12)c1cccc(Cl)c1	42.2%	–
–	O=C(NC(=S)Nc1ccccc1)c1cccc(Cl)c1	45.2%	3.24 µM
–	Cc1ccc(NC(=S)NC(=O)c2cccc(Cl)c2)cc1	39.4%	12.4 µM
–	O=C(NC(=S)Nc1c(Cl)cc(Cl)cc1Cl)c1cccc(Cl)c1	60.9%	3.64 µM

inhibition [1]	Compound	inhibition of growth at 100 µM [2]	IC50 [3]
–	O=C(NC(=S)Nc1cc(Cl)ccc1Cl)c1cccc(Cl)c1	46.6%	9.72 µM
25.7%	O=C(NC(=S)Nc1ccccc1Cl)c1cccc(Cl)c1	45.4%	–
–	O=C(NC(=S)Nc1cccc(Cl)c1Cl)c1cccc(Cl)c1	50.7%	1.92 µM
–	O=C(NC(=S)Nc1cc(Cl)c(Cl)cc1Cl)c1cccc(Cl)c1	43.3%	7.41 µM
–	O=C(NC(=S)Nc1cccc(Br)c1)c1cccc(Cl)c1	32.4%	20.1 µM
–	CCc1cccc(CC)c1NC(=S)NC(=O)c1cccc(Cl)c1	41.2%	12.6 µM
–	Cc1cc(C)c(NC(=S)NC(=O)c2cccc(Cl)c2)c(C)c1	43.7%	1.23 µM
–	O=C(NC(=S)Nc1ccccc1C(F)(F)F)c1cccc(Cl)c1	36.9%	5.58 µM
–	O=C(NC(=S)Nc1ccc(C(F)(F)F)cc1)c1cccc(Cl)c1	44.6%	7.04 µM
–	O=C(NC(=S)Nc1cccc(C(F)(F)F)c1)c1cccc(Cl)c1	48.9%	2.86 µM
–	O=C(NC(=S)Nc1ccc(F)cc1)c1cccc(Cl)c1	–	2.91 µM
36.7%	O=C(NC(=S)Nc1ccc(Cl)c(Cl)c1)c1cccc(Cl)c1	39.4%	–
29.1%	O=C(NC(=S)Nc1cccc(Cl)c1)c1cccc(Cl)c1	52.9%	–
23.1%	O=C(NC(=S)Nc1ccc([N+](=O)[O-])cc1[N+](=O)[O-])c1cccc(Cl)c1	36.1%	–
–	COc1ccccc1NC(=S)NC(=O)c1cccc(Cl)c1	42.8%	3.79 µM
27.9%	O=C(NC(=S)Nc1nc2ccccc2s1)c1cccc(Cl)c1	48.8%	–
29.9%	O=C(NC(=S)N(C1CCCCC1)C1CCCCC1)c1cccc(Cl)c1	47.8%	–
–	Cc1cccc(NC(=S)NC(=O)c2cccc(Cl)c2)c1C	41.7%	4.45 µM
–	O=C(NC(=S)NCc1ccccc1)c1cccc(Cl)c1	40.5%	16.4 µM
